The values that follow come from PMC6210075 (ACS Omega, 2018).

Series [1] is described as follows: Cassette dosing pharmacokinetics in rats. Type of series: in vivo. The settings on record: male, Sprague-Dawley, rat, whole blood, po, 1 mg/kg. Put shortly: (§1)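 Test compounds were given as a cassette cocktail at 1 mg/kg each, p.o. in PEG300, to groups of 4 rats or 4 mice. Blood was taken by tail vein at set intervals and group averages were used.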
Series [2] can be described thus: Water solubility. Type of series: physicochemical. The note with it: DI water, 37 °C, thermodynamic from solid. Put shortly: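 2–5 mg of solid was shaken in water for 2 days at 37 °C. The solution was filtered through PTFE, diluted twofold in MeOH containing 15 nM B-12, and quantified by LC/MS/MS.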
The nature of series [3]: Cassette dosing pharmacokinetics in mice. The settings on record: male, Swiss Webster, mouse, whole blood, po, 1 mg/kg. In kind it is in vivo. An outline of the steps: as §1
Series [4] concerns the target T1, rat FAAH (Rattus norvegicus, UniProt P97612).
T1 sequence (P97612 1-579): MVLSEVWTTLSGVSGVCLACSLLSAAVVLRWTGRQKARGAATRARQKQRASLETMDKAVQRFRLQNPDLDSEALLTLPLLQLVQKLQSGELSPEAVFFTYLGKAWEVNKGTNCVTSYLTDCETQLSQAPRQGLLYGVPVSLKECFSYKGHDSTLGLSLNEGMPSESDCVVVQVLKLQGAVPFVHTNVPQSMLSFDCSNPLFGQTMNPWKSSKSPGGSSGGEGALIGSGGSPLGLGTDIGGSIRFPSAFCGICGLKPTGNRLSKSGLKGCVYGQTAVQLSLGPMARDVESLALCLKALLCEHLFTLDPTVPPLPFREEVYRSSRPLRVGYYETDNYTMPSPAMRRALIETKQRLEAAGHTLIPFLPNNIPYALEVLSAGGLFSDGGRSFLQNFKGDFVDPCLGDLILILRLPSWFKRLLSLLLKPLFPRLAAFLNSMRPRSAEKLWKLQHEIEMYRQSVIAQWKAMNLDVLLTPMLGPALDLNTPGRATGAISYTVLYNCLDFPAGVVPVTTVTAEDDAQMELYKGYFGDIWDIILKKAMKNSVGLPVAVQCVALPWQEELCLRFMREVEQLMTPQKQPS
Description: FAAH fluorescent inhibition assay, rat brain microsomes. In kind it is biochemical. Put shortly: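 Rat brain microsomes: tissue homogenized in 20 mM phosphate (pH 7.4, 5 mM EDTA), spun at 9000g for 20 min, then 100 000g for 1 h, and stored at −80 °C. OMP (100 μM final) in 0.1 M sodium phosphate pH 8, 0.1 mg/mL BSA, 2% DMSO, 37 °C. Fluorescence (ex 303/em 394 nm) read every 30 s for 10 min. No-enzyme background subtracted. IC50 from linear regression of log[I] vs % remaining activity; triplicates.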

For series [5], the target named is T2, mouse FAAH (Mus musculus, UniProt O08914).
T2 sequence (O08914 1-579): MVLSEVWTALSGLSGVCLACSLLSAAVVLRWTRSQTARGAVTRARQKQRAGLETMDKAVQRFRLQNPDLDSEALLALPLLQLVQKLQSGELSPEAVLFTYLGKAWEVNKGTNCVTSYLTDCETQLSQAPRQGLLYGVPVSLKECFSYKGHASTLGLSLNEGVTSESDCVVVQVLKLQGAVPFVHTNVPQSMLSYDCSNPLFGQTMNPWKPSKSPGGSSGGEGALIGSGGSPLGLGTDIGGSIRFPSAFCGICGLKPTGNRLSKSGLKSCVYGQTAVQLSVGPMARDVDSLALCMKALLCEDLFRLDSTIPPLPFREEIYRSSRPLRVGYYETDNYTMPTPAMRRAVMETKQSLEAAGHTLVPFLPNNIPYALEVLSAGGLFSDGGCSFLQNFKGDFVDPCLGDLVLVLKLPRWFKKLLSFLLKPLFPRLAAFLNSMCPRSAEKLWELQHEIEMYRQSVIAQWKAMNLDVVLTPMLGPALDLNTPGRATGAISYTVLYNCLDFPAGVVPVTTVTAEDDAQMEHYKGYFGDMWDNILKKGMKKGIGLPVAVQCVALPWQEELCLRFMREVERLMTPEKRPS
Description: FAAH fluorescent inhibition assay, mouse crude tissue homogenate. Type of series: biochemical. The settings on record: FAAH IC50 (5 min pre-incubation).

Series [6] addresses T3, human CES2 (Homo sapiens, UniProt O00748).
T3 sequence (O00748 27-559): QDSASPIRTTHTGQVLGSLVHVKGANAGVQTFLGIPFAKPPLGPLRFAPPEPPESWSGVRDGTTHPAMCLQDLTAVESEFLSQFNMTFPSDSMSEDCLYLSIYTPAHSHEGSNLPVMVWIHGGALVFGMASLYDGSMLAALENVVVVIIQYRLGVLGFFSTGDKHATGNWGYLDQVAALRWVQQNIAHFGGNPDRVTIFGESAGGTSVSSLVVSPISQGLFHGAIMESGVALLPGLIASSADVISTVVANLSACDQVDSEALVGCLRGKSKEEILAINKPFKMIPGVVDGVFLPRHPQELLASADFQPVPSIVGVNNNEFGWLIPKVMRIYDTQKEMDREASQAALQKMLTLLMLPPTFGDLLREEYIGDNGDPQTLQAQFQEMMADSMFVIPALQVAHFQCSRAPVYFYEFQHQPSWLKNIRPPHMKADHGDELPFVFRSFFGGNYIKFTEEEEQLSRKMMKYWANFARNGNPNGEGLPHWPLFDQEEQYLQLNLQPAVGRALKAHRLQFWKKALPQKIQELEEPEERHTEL
Description: Esterase assay, CES2. Type of series: biochemical. Put shortly: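 Crude recombinant human CES2 extract was used with 5 min inhibitor preincubation in 0.1 M sodium phosphate, pH 8, 0.1 mg/mL BSA, 2% final DMSO. Substrate was cyano(6-methoxynaphthalen-2-yl)methyl acetate (50 μM final). […] Triplicates.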

Where [7] appears, read: FAAH IC50 (60 min pre-incubation), 60 min pre-incubation.

Values after ≈ are worked out from the molar mass of the structure shown.

The AUC is the area under the concentration-time curve, a measure of exposure. A lower AUC goes with less exposure. The term Cmax denotes the maximum level reached in the sampled fluid or tissue. The solubility is how much of the substance goes into solution per volume. A high value points to much dissolved substance. In general, IC50 refers to the concentration that gives 50% inhibition. A high value points to weaker potency.

For `O=C(Nc1ccc(C(F)(F)F)cc1F)N1CCC(Cc2cccc(Oc3ccc(C(F)(F)F)cn3)c2)CC1` [compound 18], the results for the AUC in series [1] and in series [3] were 0.6 µM·h and 0.41 µM·h, respectively. The figures for the Cmax in series [1] and in series [3] were 58 nM and 37 nM, respectively. Besides, the solubility at 2 days in series [2] amounted to 2.8 nM (≈ 1.52 ng/mL). For the same compound, the IC50 in series [4] (FAAH IC50 (5 min pre-incubation), 5 min pre-incubation) was greater than 10000 nM; in series [4] (setting [7]), 1100 nM; in series [5], greater than 10000 nM.

Take `O=C(Nc1cccnc1)N1CCC(Cc2cccc(Oc3ccc(C(F)(F)F)cn3)c2)CC1` [PF-3845, reference compound]: the IC50 in series [6] stood at 1100 nM; in series [4] (setting [7]), 0.2 nM.
